A selection: hits, their analogues and other compounds. The true share with any hit is near 2.7%.
MsrA inhibitor: inhibits bovine methionine sulfoxide reductase A. 360,000 compounds, 0.75% hits. purified bovine MsrA, absorbance read-out. AID 651718. inhibition, % at 15.5 µM; in the data active = inhibition above about 4.5%
ARFGAP1 inhibitor: inhibits rat ARF GTPase activating protein 1. AID 651572. inhibition, % at 16.5 µM. Q62848. Arfgap1-stimulated ARF1 GTP hydrolysis, GDP FP detection. 360,000 compounds, 0.26% hits;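 active = inhibition above a per-plate limit, mean inhibition of low control wells plus 3 SD, cut at about 25% in these data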
Target sequence (Q62848 1-136 limits assumed): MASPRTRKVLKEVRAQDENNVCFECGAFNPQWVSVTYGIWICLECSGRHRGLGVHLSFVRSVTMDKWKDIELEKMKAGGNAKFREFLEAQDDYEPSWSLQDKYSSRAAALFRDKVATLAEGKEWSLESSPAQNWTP
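Replicates: Single well per compound | Assay system: Truncated rat Arfgap1 GAP domain | Control set: No-Arfgap1 wells (100%) versus DMSO full-reaction wells (0%) | Times: Enzyme reaction 120 min at 25 °C after 20 min preincubation | Reagent: Human ARF1(Δ1-17)-GTP substrate | Measured by: Tracer-displacement fluorescence polarization with EDTA stop, 620/688 nm | Measure: Percent inhibition of Arfgap1-stimulated GTP hydrolysis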
MsrA act: activates bovine MsrA enzyme; purified bovine MsrA, absorbance read-out; activation, % at 10.6 µM; 360,000 compounds, 0.3% hits; AID 602163; in the data active = activation above about 7.5%
NR1D1 modulator: modulates human Rev-erb alpha binding to DNA; P20393; Rev-erbα–FITC-DNA binding, fluorescence polarization, 90 min; activity, % at 10 µM; 370,000 compounds, 0.79% hits;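 active = activity above about 14%, limit read from the data; passing the limit was not always enough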
sPLA2-III inh: Inhibits HGIII-sPLA2 liposome hydrolysis, primary screen | Q9NZ20 | QFRET BODIPY PC-A2 liposome hydrolysis, fluorescence | inhibition, % at 12.2 µM | 370,000 compounds, 0.56% hits | AID 743126;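 active = inhibition above mean plus 3 SD of compounds lying within the high and low control bounds, cut at about 19% in these data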
Target sequence (Q9NZ20 whole entry, looked up): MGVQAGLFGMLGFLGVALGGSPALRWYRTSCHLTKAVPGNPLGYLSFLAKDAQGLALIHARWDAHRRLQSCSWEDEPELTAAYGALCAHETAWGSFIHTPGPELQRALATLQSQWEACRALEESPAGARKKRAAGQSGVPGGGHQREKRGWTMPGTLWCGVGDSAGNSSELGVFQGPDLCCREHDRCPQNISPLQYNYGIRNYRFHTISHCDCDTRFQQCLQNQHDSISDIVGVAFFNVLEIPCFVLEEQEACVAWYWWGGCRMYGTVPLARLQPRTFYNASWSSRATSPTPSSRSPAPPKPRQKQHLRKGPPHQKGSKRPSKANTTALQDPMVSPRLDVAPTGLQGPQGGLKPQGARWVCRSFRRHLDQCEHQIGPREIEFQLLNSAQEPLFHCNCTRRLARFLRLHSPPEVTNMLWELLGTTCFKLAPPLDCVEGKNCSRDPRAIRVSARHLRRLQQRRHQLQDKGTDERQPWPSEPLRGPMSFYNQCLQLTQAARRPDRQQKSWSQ
ASAP1 GAP inh: blocks human ASAP1-stimulated Arf1 GTP hydrolysis; 360,000 compounds, 0.19% hits; GDP FP detection; Q9ULH1; inhibition, % at 16.5 µM; in the data active = inhibition above about 25%
sPLA2 confirm: human GIII-sPLA2 inhibition, confirmation; shares compounds with sPLA2-III inh; inhibition, % at 12.2 µM; AID 743280; recombinant hGIII-sPLA2, BODIPY PC-A2 QFRET fluorescence; 2,000 compounds, 34% hits;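 active = mean inhibition across triplicates above the hit cutoff set in the earlier primary screen, cut at about 19% in these data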
BODIPY interf: optically interferes with 535nm fluorescence in sPLA2 counter-screen. shares compounds with sPLA2-III inh. 2,000 compounds, 8.5% hits. AID 743282. inhibition, % at 12.2 µM. BODIPY FL product fluorescence interference, QFRET;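 active = average inhibition above the solvent-only control mean plus 3 SD, cut at about 6% in these data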
BODIPY interf DR: interferes with 535nm fluorescence in dose response counter-screen; BODIPY FL product fluorescence interference, cell-free; shares compounds with sPLA2-III inh; 240 tested, under 10 active; IC50, µM; AID 743455;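 active = IC50 at or below 10 µM; inactive = IC50 above 10 µM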
Each line names hits and unclear results; the compound was inactive in the other large screens (follow-up assays come after a bar, where shown).

CCS(=O)(=O)N1CCC(C(=O)NCc2cccnc2)CC1	sPLA2-III inh 20 | sPLA2 confirm inactive | BODIPY interf inactive
CC(=O)N1N=C(c2ccc(C(C)(C)C)cc2)OC1(C)C	sPLA2-III inh 20 | sPLA2 confirm inactive | BODIPY interf inactive
C=CCn1c(-c2ccccc2OC)n[nH]c1=S	none
CCCCCN=C(N)N/N=C/c1c[nH]c2ccc(OC)cc12	sPLA2-III inh 27.6 | sPLA2 confirm 39.6 | BODIPY interf inactive
CCOC(=O)c1sc(N(Cc2ccccc2)C(=O)COC(=O)c2ccccc2O)nc1C	none
COc1ccc(-c2c(Cc3ccccc3)nc(NC(=O)c3ccccc3)n2C)cc1	sPLA2-III inh 19 (no result: MsrA inhibitor, ARFGAP1 inhibitor, MsrA act, ASAP1 GAP inh) | sPLA2 confirm inactive | BODIPY interf inactive
Cc1ccn2c(C(=O)NN=C3CCCCCCC3)c(C)nc2c1	none
O=C1CN(C(=O)c2ccccc2)C(c2ccccc2)c2cc(F)ccc2N1 (stereo not drawn)	none
CC1(C)Cc2c(sc3nc(-c4ccccc4)n(N)c(=O)c23)CO1	none
COC(=O)C1CN(Cc2cn(CCC3OCCO3)nn2)CCS(=O)(=O)N1Cc1ccc(OC)cc1 (stereo not drawn)	none (no result: MsrA inhibitor, ARFGAP1 inhibitor, MsrA act, ASAP1 GAP inh)
N#C/C(=N\Nc1ccccc1)C(N)=S	sPLA2-III inh 19 | sPLA2 confirm 33 | BODIPY interf inactive
O=C(Nc1nc(Cc2ccccc2)c(-c2ccccc2)n1Cc1ccccc1)c1ccccc1	sPLA2-III inh 20 (no result: MsrA inhibitor, ARFGAP1 inhibitor, MsrA act, ASAP1 GAP inh) | sPLA2 confirm inactive | BODIPY interf inactive
CCOc1ccc(/C=N/NC(=O)C(=O)NCc2ccco2)cc1	sPLA2-III inh 20 | sPLA2 confirm inactive | BODIPY interf inactive
CCOC(=O)C1=CCN(S(=O)(=O)c2cccc(Cl)c2)C1c1cccc(Cl)c1 (stereo not drawn)	none (no result: MsrA act)
COCCN1C[C@@H](CO)O[C@@H](n2cnc3c(N4CCCC4)ncnc32)C1	sPLA2-III inh 20.5 | sPLA2 confirm inactive | BODIPY interf inactive
CNC(=S)NNC(=O)c1cccn(Cc2ccc(Cl)c(Cl)c2)c1=O	none
CCc1c(-c2n[nH]c(=S)n2Cc2ccccc2)csc1C	sPLA2-III inh 20.4 | sPLA2 confirm 33.2 | BODIPY interf inactive | BODIPY interf DR inactive
C[C@H](O)[C@@H]1C(=O)N2CCc3c([nH]c4c(-c5ccc6c(c5)OCO6)cccc34)[C@@H]2C[C@@H]1N(C)C(=O)c1ccccc1F	none (no result: MsrA inhibitor, ARFGAP1 inhibitor, MsrA act, ASAP1 GAP inh)
O=C(CSCc1c(F)cccc1Cl)NNC(=S)NC1CCCCC1	sPLA2-III inh 21 | sPLA2 confirm inactive | BODIPY interf inactive
Cc1c(-c2csc(N)n2)c2ccccc2n1C	sPLA2-III inh 20 | sPLA2 confirm inactive | BODIPY interf inactive
COc1ccc(C(C(=O)N(C)C2CCCC2)N(Cc2ccc(F)cc2)C(=O)c2csc(N3CCOCC3)n2)cc1OC (stereo not drawn)	none (no result: MsrA inhibitor, ARFGAP1 inhibitor, MsrA act, ASAP1 GAP inh)
Cn1c(SCc2ccc(C(C)(C)C)cc2)nnc1-c1ccco1	none (no result: MsrA inhibitor, ARFGAP1 inhibitor, MsrA act, ASAP1 GAP inh)
O=[N+]([O-])c1cc(-c2ccc(/C=N/n3cnnc3)o2)ccc1Cl	none
CCn1ncc(Cl)c1C(=O)NC(C)c1ccccc1 (stereo not drawn)	sPLA2-III inh 20.6 | sPLA2 confirm inactive | BODIPY interf inactive
O=C(NC1CCCC1)c1cc(-c2ccc(Cl)cc2)on1	sPLA2-III inh 19 | sPLA2 confirm inactive | BODIPY interf inactive
CCC(C(=O)OCCOCCN(CC)CC)c1ccccc1 (stereo not drawn)	sPLA2-III inh 20 | sPLA2 confirm inactive | BODIPY interf inactive
C[C@@H]1CN([C@H](C)CO)C(=O)CCCn2nncc2CO[C@@H]1CN(C)C(=O)c1ccccc1	sPLA2-III inh 21 | sPLA2 confirm inactive | BODIPY interf inactive
CC1(C(=O)Nc2ccc3c(c2)OCCO3)CN(S(C)(=O)=O)CC(=O)N1CCc1ccccc1F (stereo not drawn)	none (no result: MsrA act)
O=C(Nc1nc(-c2ccccc2)c(-c2ccccc2)s1)c1ccc(S(=O)(=O)N2CCCCC2)cc1	sPLA2-III inh 23 | sPLA2 confirm inactive | BODIPY interf inactive
COc1cc(F)cc(-c2ccc3c(c2)c(-c2cccs2)c(-c2cc(OC)cc(OC)c2)n3C)c1	none
COCCCNC(=S)NNC(=S)NCCCOC	sPLA2-III inh 22 | sPLA2 confirm inactive | BODIPY interf inactive
C/C(=N\N=C1\NC(=O)CC(C(=O)O)S1)c1ccc(F)cc1 (stereo not drawn)	none
COc1cccc(CNC(=O)Cn2c(-c3ccccc3)cc(C(C)=O)c2C)c1	none (no result: MsrA inhibitor, ARFGAP1 inhibitor, MsrA act, ASAP1 GAP inh)
c1nc(NCC2CCCCO2)c2cc(-c3ccc4c(c3)OCO4)ccc2n1 (stereo not drawn)	none (no result: MsrA inhibitor, ARFGAP1 inhibitor, MsrA act, ASAP1 GAP inh)
Cc1cccc2cc(C#N)c(N3CCN(C)CC3)nc12	none
O=C(NC(=S)Nc1ccc(S(=O)(=O)N2CCCCC2)cc1)c1cccs1	sPLA2-III inh 19 | sPLA2 confirm 19 | BODIPY interf inactive
Oc1cccc(N2CCN(c3cccc(O)c3)CC2)c1	none (no result: MsrA act)
CC1(C)CC(=O)C(N=Nc2ccc(C(F)(F)F)cc2[N+](=O)[O-])=C(O)C1	sPLA2-III inh 20 | sPLA2 confirm inactive | BODIPY interf inactive
NC(Cc1ccc(C(F)(F)F)cc1)c1csc(Nc2nncc3ccccc23)n1 (stereo not drawn)	sPLA2-III inh 21 | sPLA2 confirm inactive | BODIPY interf inactive
COc1ccc(/C(C)=N/NC(=O)c2cccc(S(=O)(=O)N3CCCC3)c2)c(O)c1	sPLA2-III inh 35 | sPLA2 confirm 24 | BODIPY interf inactive
O=C(Nc1ccccc1)OCCN1C(=O)CCC12CCC(c1ccccc1)CC2 (stereo not drawn)	none (no result: MsrA inhibitor, ARFGAP1 inhibitor, MsrA act, ASAP1 GAP inh)
O=C(CCNC(=O)c1ccccc1Cl)Nc1cc(C(F)(F)F)ccc1Cl	sPLA2-III inh 21 | sPLA2 confirm inactive | BODIPY interf inactive
C[C@@H]1CN([C@H](C)CO)C(=O)CCCn2nncc2CO[C@H]1CN(C)C(=O)c1ccc(N2CCN(C)CC2)cc1	sPLA2-III inh 19 | sPLA2 confirm inactive | BODIPY interf inactive
S=c1[nH]c2ccccc2n2c(=S)[nH]nc12	sPLA2-III inh 21 | sPLA2 confirm 26 | BODIPY interf inactive
COc1cc(/C=N\N=C2/SC(CC(=O)O)C(=O)N2c2ccc(O)cc2)ccc1O (stereo not drawn)	none
C#CCOCCOCCOCCNc1nc(N2CCN(C(=O)[C@H]([C@@H](C)CC)n3cc(CCC(=O)O)nn3)CC2)nc(N2CCN(C(=O)[C@H](C)n3cc(CCCN=C(N)N)nn3)CC2)n1	none
COC(=O)CSc1nc2cc3c(cc2cc1C)OCCO3	none
